From ChEMBL document CHEMBL4145461, “Novel non-sulfonamide 5-HT6 receptor partial inverse agonist in a group of imidazo[4,5-b]pyridines with cognition enhancing properties” (Eur J Med Chem, 2018)

Experiments:
[1] = target: Histamine H1 receptor (Homo sapiens) (UniProt P35367); test: Displacement of [3H]pyrilamine from recombinant human histamine H1 receptor at 1 uM after 60 mins by scintillation counting relative to control
[2] = target: D(3) dopamine receptor (Homo sapiens) (UniProt P35462); test: Displacement of [3H]methyl-spiperone from recombinant human dopamine D3 receptor at 1 uM after 60 mins by scintillation counting relative to control
Sequence of D(3) dopamine receptor (Homo sapiens) (P35462 whole entry): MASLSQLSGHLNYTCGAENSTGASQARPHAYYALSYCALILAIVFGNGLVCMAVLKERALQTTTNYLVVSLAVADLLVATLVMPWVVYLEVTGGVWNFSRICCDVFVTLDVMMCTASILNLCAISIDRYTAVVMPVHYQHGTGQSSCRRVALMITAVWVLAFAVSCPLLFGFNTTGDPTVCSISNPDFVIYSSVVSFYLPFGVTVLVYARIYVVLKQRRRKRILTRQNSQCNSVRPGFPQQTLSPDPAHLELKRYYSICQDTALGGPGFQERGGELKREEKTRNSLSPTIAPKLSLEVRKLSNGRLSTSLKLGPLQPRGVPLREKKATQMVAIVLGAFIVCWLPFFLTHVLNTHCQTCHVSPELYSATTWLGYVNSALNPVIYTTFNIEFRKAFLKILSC

[3] = Tmax in Wistar rat at 10 mg/kg, po administered as single dose by LC/MS analysis; format: ADME, organism-based; details: in vivo
In short: (§1)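 Male Wistar rats (229–272 g), fasted 16 h before and 4 h after dosing, given 10 mg/kg orally in water. Four rats per time point at 15 min, 30 min, 1, 2, 4 and 8 h. Plasma (K3EDTA) and brain homogenate collected and analysed by LC-MS/MS.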

[4] = target: hERG (KCNH2) (Homo sapiens, UniProt Q12809); test: Displacement of [3H]Dofetilide from recombinant human ERG at 1 uM after 60 mins by scintillation counting relative to control; details: probe [3H]Dofetilide
Sequence of hERG (KCNH2) (Q12809 whole entry): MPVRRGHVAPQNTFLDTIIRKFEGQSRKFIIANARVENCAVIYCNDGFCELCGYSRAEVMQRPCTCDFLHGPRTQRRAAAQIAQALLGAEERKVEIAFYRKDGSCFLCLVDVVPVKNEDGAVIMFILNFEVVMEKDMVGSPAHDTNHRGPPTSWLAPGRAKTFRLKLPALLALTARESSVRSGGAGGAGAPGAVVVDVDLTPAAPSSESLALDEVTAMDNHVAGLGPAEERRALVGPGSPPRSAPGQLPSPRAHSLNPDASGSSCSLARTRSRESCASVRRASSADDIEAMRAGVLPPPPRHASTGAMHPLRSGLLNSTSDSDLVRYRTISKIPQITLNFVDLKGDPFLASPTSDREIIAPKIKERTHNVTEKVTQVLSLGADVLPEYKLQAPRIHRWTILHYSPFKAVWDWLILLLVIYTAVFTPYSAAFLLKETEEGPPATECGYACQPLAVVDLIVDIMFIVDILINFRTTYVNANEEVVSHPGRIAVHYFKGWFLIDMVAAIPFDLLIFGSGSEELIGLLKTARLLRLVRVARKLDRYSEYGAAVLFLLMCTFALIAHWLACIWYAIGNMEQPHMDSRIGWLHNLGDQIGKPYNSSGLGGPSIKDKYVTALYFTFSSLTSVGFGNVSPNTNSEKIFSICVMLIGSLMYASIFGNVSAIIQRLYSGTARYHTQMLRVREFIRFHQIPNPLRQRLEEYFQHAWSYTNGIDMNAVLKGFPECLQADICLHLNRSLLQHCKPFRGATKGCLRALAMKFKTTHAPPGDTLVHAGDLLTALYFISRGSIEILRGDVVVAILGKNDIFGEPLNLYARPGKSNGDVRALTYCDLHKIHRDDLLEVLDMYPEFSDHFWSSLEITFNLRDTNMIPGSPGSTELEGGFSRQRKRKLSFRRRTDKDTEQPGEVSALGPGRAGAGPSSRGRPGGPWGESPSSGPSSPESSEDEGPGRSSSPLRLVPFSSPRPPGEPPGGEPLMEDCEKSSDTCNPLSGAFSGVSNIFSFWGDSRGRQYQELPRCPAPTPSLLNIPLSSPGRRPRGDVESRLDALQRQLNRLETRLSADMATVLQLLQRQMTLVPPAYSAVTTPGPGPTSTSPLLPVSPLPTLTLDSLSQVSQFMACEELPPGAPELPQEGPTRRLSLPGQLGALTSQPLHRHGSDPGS

[5] = target: Cytochrome P450 3A4 (Homo sapiens, UniProt P08684); test: Inhibition of CYP3A4 (unknown origin) at 0.025 to 25 uM after 2 hrs by firefly luciferase-luminescence based P450-glo assay; format: ADME
Sequence of Cytochrome P450 3A4 (P08684 whole entry, canonical isoform): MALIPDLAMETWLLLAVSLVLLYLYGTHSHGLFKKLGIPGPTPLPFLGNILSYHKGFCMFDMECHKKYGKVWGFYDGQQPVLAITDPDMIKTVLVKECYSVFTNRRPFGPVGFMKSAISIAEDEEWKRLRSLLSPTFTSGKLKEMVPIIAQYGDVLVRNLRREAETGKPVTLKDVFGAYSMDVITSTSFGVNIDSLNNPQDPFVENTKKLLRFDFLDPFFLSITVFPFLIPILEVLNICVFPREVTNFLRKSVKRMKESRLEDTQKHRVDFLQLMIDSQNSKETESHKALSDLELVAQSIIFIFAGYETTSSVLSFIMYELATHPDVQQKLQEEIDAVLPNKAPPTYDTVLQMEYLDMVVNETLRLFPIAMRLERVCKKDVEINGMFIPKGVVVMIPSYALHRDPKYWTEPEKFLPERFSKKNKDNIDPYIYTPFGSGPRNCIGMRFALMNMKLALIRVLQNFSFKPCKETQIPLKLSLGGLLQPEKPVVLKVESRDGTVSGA
In short: (§2)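 Recombinant CYP3A4 or CYP2D6 incubated 2 h with test compound (0.025–25 μM final) and an isoform-specific luciferin derivative. Firefly luciferase then added, and luminescence is proportional to D-luciferin formed. Reference inhibitors: ketoconazole (CYP3A4) and quinidine (CYP2D6, 0.1–100 nM).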

[6] = target: Histamine H3 receptor (Homo sapiens) (UniProt Q9Y5N1); test: Displacement of [3H]Nalpha-Me-histamine from recombinant human histamine H3 receptor at 1 uM after 60 mins by scintillation counting relative to control
Sequence of Histamine H3 receptor (Homo sapiens) (Q9Y5N1 whole entry): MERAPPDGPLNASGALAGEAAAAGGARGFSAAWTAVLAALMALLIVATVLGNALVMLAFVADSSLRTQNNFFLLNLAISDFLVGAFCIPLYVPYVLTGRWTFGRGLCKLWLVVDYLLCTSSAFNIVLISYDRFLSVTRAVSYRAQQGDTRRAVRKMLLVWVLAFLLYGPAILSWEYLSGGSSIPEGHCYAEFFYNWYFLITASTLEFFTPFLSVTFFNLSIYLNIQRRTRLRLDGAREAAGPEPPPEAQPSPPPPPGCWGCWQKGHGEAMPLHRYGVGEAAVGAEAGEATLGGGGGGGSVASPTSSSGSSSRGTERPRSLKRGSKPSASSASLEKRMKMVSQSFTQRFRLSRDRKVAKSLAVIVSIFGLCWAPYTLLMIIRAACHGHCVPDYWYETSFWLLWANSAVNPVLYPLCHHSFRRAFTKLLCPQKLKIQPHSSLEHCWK

[7] = target: Cytochrome P450 2D6 (Homo sapiens, UniProt P10635); test: Inhibition of CYP2D6 (unknown origin) at 0.025 to 25 uM after 2 hrs by firefly luciferase-luminescence based P450-glo assay; format: ADME; in short: as §2
Sequence of Cytochrome P450 2D6 (P10635 whole entry): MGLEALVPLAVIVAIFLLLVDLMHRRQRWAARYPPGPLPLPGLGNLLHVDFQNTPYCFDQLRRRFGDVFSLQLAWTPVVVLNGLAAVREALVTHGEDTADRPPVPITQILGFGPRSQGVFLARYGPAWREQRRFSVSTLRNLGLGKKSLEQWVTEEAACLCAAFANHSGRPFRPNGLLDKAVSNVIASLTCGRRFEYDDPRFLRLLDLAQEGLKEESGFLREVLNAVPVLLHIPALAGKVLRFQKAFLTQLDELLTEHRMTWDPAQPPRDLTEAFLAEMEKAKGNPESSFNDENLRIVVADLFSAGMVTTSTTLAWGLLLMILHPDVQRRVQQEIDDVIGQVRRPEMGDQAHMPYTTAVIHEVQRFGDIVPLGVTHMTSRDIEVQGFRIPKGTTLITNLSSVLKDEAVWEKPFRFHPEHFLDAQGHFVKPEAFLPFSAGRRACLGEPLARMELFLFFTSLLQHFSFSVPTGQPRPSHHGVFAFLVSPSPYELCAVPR

[8] = Cmax in Wistar rat at 10 mg/kg, po administered as single dose by LC/MS analysis; format: ADME, organism-based; parameters: dose 10 mg/kg, route oral; details: in vivo; in short: as §1
[9] = target: T1, 5-hydroxytryptamine receptor 1A (Homo sapiens, UniProt P08908); test: Displacement of [3H]-8-OH-DPAT from human 5HT1AR expressed in HEK293 cell membranes after 1 hr by microbeta counting method
T1 sequence (P08908 whole entry): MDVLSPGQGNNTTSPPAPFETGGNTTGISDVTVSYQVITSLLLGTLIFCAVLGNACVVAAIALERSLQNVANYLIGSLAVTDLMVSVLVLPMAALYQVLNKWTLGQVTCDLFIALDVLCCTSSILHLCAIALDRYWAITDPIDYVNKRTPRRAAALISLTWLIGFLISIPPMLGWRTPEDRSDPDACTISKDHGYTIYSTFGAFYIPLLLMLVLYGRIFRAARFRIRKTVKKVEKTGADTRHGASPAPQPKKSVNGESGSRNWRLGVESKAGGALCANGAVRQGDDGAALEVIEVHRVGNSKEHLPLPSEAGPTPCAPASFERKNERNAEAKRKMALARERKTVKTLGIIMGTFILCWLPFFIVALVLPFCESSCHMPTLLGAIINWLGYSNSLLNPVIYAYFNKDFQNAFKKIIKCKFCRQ
In short: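 HEK293 (5-HT1A, 5-HT6, 5-HT7b, D2L) or CHO-K1 (5-HT2A) membranes, all Tris–HCl with 4 mM MgCl2 plus receptor-specific EDTA/pargyline/ascorbate (D2L adds NaCl, KCl, CaCl2). Nonspecific binding: 10 μM 5-HT (5-HT1A, 5-HT7), chlorpromazine (5-HT2A), methiothepine (5-HT6), haloperidol (D2L). Triplicate, 7–8 concentrations (10⁻¹¹–10⁻⁴ M), filtration; Ki via Cheng–Prusoff, mean of three experiments.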

[10] = target: Sodium-dependent serotonin transporter (Homo sapiens) (UniProt P31645); test: Displacement of [3H]imipramine from recombinant human SERT at 1 uM after 60 mins by scintillation counting relative to control
Sequence of Sodium-dependent serotonin transporter (Homo sapiens) (P31645 whole entry, looked up): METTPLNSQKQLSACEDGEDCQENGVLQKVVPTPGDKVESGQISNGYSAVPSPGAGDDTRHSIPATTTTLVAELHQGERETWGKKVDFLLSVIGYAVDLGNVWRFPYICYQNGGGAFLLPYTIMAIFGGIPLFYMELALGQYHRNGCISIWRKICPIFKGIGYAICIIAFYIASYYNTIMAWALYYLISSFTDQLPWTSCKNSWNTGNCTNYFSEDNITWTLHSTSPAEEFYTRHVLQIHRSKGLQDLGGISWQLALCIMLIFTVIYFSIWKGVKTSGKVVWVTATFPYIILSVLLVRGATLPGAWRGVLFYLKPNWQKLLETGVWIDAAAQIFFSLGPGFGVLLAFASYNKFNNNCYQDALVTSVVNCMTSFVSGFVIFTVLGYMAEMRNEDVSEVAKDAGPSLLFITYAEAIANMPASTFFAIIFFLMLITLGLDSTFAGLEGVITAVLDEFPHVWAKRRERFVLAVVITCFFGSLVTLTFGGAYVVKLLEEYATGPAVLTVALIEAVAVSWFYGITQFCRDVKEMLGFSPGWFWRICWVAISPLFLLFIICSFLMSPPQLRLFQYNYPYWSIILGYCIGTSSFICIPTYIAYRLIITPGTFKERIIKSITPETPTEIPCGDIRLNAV

Sequence of Histamine H1 receptor (Homo sapiens) (P35367 whole entry): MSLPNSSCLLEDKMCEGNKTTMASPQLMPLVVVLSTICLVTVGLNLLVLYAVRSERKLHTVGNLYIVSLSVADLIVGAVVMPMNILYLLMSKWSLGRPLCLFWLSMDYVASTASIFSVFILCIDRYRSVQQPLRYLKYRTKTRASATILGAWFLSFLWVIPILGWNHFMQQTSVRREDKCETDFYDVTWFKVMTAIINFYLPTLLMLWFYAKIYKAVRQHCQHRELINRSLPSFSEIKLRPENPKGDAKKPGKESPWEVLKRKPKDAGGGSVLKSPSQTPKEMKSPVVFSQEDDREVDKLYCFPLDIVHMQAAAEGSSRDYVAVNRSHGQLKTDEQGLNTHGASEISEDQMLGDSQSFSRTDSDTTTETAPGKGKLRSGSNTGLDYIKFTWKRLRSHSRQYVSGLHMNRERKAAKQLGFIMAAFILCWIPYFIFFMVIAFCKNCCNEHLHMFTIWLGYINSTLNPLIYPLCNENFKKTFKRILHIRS

inhibition [1]: -4.9%
inhibition [2]: 18%
Tmax [3]: 15 min
inhibition (INH) [5]: Not Active
inhibition [6]: 1.6%
inhibition (INH) [7]: Not Active
Cmax [8]: 140 ng/mL
Ki [9]: 2790 nM
inhibition [10]: 1.9%
SMILES: CCc1nc2c(N3CCNCC3)ccnc2n1Cc1cccc(F)c1
inhibition at 1 h, 1 µM [4]: -6.1%
